Legend:
[1] = target: T1, Melanocortin receptor 4 (Homo sapiens, UniProt P32245); assay: Displacement of [125I]NDPMSH from human MC4R expressed in HEK293 cells; format: cell-based
[2] = AUC in CD1 mouse at 10 mg/kg, po; format: ADME, organism-based; parameters: dose 10 mg/kg, route oral; conditions: plasma
Method in brief: (§1)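 CD-1 mice, three animals, dosed i.v. at 5 mg/kg and by oral gavage at 10 mg/kg. Plasma CL, Vd, t1/2, Cmax, Tmax, oral AUC and F% were derived. Brain concentrations and brain/plasma ratios at 1 and 4 h were taken from the i.v. dosing.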

[3] = target: T1, Melanocortin receptor 4; assay: Antagonist activity at human MC4R expressed in HEK293 cells assessed as inhibition of alpha-MSH-stimulated cAMP production; format: functional, cell-based
[4] = Apparent permeability from apical to basolateral side of Caco-2 cells; format: ADME, cell-based; conditions: human
Method in brief: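 Caco-2 monolayer permeability, with Papp measured in the apical-to-basolateral direction.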

[5] = Distribution coefficient, log D by shake flask method; format: physicochemical; conditions: octanol/water
Method in brief: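 LogD measured by the shake-flask method; described elsewhere in the paper as lipophilicity at pH 7.4.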

[6] = Clearance in CD1 mouse at 5 mg/kg, iv; format: ADME, organism-based; parameters: dose 5 mg/kg, route intravenous; conditions: in vivo; method in brief: as §1
[7] = Ratio of drug level in brain to plasma in CD1 mouse at 5 mg/kg, iv after 4 hrs; format: ADME, organism-based; parameters: dose 5 mg/kg, route intravenous; conditions: brain and plasma, read-out: BPR
[8] = Volume of distribution in CD1 mouse at 5 mg/kg, iv; format: ADME, organism-based; parameters: dose 5 mg/kg, route intravenous; conditions: in vivo
Method in brief: (§2)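 CD-1 mice, three animals per route; single i.v. dose at 5 mg/kg and oral gavage at 10 mg/kg. Plasma PK parameters derived; brain concentrations and brain/plasma ratios taken from the i.v. dosing at 1 and 4 h.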

[9] = Drug level in CD1 mouse brain at 5 mg/kg, iv after 4 hrs; format: ADME, organism-based; parameters: dose 5 mg/kg, route intravenous; conditions: read-out: Drug uptake; method in brief: as §1
[10] = Drug level in CD1 mouse brain at 5 mg/kg, iv after 1 hr; format: ADME, organism-based; parameters: dose 5 mg/kg, route intravenous; conditions: read-out: Drug uptake; method in brief: as §1
[11] = Cmax in CD1 mouse at 10 mg/kg, po after 6 hrs; format: ADME, organism-based; parameters: dose 10 mg/kg, route oral; conditions: in vivo; method in brief: as §1
[12] = Half life in CD1 mouse at 5 mg/kg, iv; format: ADME, organism-based; parameters: dose 5 mg/kg, route intravenous; conditions: in vivo; method in brief: as §1
[13] = Bioavailability in CD1 mouse at 10 mg/kg, po; format: ADME, organism-based; conditions: in vivo; method in brief: as §1
[14] = Ratio of drug level in brain to plasma in CD1 mouse at 5 mg/kg, iv after 1 hr; format: ADME, organism-based; parameters: dose 5 mg/kg, route intravenous; conditions: brain and plasma, read-out: BPR
[15] = Tmax in CD1 mouse at 10 mg/kg, po; format: ADME, organism-based; parameters: dose 10 mg/kg, route oral; conditions: in vivo; method in brief: as §2
[16] = Volume of distribution in Sprague-Dawley rat at 5 mg/kg, iv and 10 mg/kg, po; format: ADME, organism-based; conditions: in vivo
Method in brief: (§3)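 Sprague–Dawley rats, three animals per route; i.v. dose 5 mg/kg and oral 10 mg/kg. Brain concentrations and brain/plasma ratios taken from the oral dosing at 1 and 4 h post-dose.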

[17] = Cmax in Sprague-Dawley rat at 10 mg/kg, po; format: ADME, organism-based; parameters: dose 10 mg/kg, route oral; conditions: in vivo
[18] = target: Melanocortin receptor 3 (Homo sapiens, UniProt P41968); assay: Displacement of [125I]NDPMSH from human MC3R expressed in HEK293 cells; format: cell-based
Sequence of Melanocortin receptor 3 (P41968 whole entry): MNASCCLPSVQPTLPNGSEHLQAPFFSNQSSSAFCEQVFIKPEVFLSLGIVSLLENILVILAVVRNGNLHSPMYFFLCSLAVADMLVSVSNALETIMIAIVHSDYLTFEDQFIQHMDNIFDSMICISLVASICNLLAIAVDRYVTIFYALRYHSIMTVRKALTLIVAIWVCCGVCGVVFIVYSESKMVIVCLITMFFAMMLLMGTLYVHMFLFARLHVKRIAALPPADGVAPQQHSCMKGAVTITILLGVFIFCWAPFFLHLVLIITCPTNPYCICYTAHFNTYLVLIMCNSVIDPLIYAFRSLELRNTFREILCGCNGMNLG

[19] = target: T2, Melanocyte-stimulating hormone receptor (Homo sapiens, UniProt Q01726); assay: Displacement of [125I]NDPMSH from human MC1R expressed in HEK293 cells at 10 uM; format: cell-based
Target sequence in this assay (Q01726 whole entry, looked up): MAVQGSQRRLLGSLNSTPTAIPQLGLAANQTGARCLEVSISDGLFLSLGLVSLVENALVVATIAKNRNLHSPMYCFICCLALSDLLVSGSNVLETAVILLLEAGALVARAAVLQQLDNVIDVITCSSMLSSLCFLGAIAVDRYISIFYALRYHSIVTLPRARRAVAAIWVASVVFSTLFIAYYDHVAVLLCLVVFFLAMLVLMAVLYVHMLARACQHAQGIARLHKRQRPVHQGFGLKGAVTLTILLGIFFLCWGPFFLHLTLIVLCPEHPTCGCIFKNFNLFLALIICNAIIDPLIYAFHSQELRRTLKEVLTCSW

[20] = Tmax in Sprague-Dawley rat at 5 mg/kg, iv and 10 mg/kg, po; format: ADME, organism-based; conditions: in vivo; method in brief: as §3
[21] = Half life in Sprague-Dawley rat at 5 mg/kg, iv and 10 mg/kg, po; format: ADME, organism-based; conditions: in vivo
[22] = Drug level in Sprague-Dawley rat brain at 10 mg/kg, po after 4 hrs; format: ADME, organism-based; parameters: dose 10 mg/kg, route oral; conditions: read-out: Drug uptake
[23] = Drug level in Sprague-Dawley rat brain at 10 mg/kg, po after 1 hr; format: ADME, organism-based; parameters: dose 10 mg/kg, route oral; conditions: read-out: Drug uptake
[24] = Ratio of drug level in brain to plasma in Sprague-Dawley rat at 10 mg/kg, po after 4 hrs; format: ADME, organism-based; parameters: dose 10 mg/kg, route oral; conditions: brain and plasma, read-out: BPR; method in brief: as §3
[25] = Clearance in Sprague-Dawley rat at 5 mg/kg, iv and 10 mg/kg, po; format: ADME, organism-based; conditions: in vivo
[26] = target: Melanocortin receptor 5 (Homo sapiens, UniProt P33032); assay: Displacement of [125I]NDPMSH from human MC5R expressed in HEK293 cells; format: cell-based
Sequence of Melanocortin receptor 5 (P33032 whole entry): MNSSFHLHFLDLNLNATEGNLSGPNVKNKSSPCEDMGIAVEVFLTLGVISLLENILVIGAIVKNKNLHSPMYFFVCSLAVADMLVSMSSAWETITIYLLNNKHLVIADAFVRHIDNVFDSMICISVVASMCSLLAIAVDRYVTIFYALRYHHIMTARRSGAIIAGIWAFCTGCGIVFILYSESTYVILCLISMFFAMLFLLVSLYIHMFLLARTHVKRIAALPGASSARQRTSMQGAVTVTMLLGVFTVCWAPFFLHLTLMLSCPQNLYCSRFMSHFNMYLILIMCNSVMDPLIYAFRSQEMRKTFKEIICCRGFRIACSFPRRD

[27] = Ratio of drug level in brain to plasma in Sprague-Dawley rat at 10 mg/kg, po after 1 hr; format: ADME, organism-based; parameters: dose 10 mg/kg, route oral; conditions: brain and plasma, read-out: BPR; method in brief: as §3
[28] = Oral bioavailability in Sprague-Dawley rat at 10 mg/kg, po; format: ADME, organism-based; conditions: in vivo; method in brief: as §3
[29] = AUC in Sprague-Dawley rat at 10 mg/kg, po; format: ADME, organism-based; parameters: dose 10 mg/kg, route oral; conditions: plasma
[30] = Clearance in Sprague-Dawley rat at 2.5 mg/kg, iv and 10 mg/kg, po; format: ADME, organism-based; conditions: in vivo
Method in brief: (§4)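 Sprague–Dawley rats, three animals, dosed i.v. at 2.5 mg/kg and orally at 10 mg/kg. CL and t1/2 were derived from the plasma profile.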

[31] = Tmax in Sprague-Dawley rat at 2.5 mg/kg, iv and 10 mg/kg, po; format: ADME, organism-based; conditions: in vivo
Method in brief: (§5)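 Sprague–Dawley rats, three animals per route; i.v. given at 2.5 mg/kg and oral at 10 mg/kg; plasma PK parameters calculated from these dosings.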

[32] = target: T2, Melanocyte-stimulating hormone receptor; assay: Displacement of [125I]NDPMSH from human MC1R expressed in HEK293 cells; format: cell-based
Target sequence in this assay (Q01726 whole entry): as the sequence (Q01726 whole entry, looked up) above

[33] = Half life in Sprague-Dawley rat at 2.5 mg/kg, iv and 10 mg/kg, po; format: ADME, organism-based; conditions: in vivo; method in brief: as §4
[34] = Volume of distribution in Sprague-Dawley rat at 2.5 mg/kg, iv and 10 mg/kg, po; format: ADME, organism-based; conditions: in vivo; method in brief: as §5
[35] = target: Growth hormone secretagogue receptor type 1 (Homo sapiens, UniProt Q92847); assay: Agonist activity at GHSR; format: functional
Sequence of Growth hormone secretagogue receptor type 1 (Q92847 whole entry): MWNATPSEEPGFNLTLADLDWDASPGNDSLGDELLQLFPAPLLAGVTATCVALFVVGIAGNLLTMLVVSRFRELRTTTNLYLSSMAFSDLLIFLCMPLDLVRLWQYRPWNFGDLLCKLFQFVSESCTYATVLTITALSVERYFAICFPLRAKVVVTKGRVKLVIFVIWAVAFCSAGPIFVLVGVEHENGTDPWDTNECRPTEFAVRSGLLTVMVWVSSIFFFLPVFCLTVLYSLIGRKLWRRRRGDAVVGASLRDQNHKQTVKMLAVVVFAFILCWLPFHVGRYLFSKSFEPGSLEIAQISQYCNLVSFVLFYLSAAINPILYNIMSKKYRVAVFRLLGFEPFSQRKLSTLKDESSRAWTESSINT

T1 sequence (P32245 whole entry): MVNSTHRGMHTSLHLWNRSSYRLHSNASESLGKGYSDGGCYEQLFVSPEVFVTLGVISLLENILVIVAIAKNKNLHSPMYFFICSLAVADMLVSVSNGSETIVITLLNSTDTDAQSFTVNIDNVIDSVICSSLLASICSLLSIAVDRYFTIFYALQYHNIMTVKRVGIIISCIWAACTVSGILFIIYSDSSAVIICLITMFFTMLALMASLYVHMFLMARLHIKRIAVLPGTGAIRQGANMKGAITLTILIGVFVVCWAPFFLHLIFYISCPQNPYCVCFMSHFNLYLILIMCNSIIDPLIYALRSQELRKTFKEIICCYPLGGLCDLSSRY

Compound: CC(C)C[C@H](NC(=O)CN)c1cccnc1N1CCN(C(=O)[C@H](C)Cc2ccc(Cl)cc2Cl)CC1
- Ki [1]: 0.039 µM

Compound: Cc1ccc(N2CCN(C(=O)[C@H](C)Cc3ccc(Cl)cc3)CC2)c([C@@H](N)CC(C)C)c1
- AUC [2]: 1.76 µg·h/mL
- IC50 [3]: 0.57 µM
- Papp A→B [4]: 18 nm/s

Compound: CC(C)C[C@H](N)c1cccnc1N1CCN(C(=O)CCc2ccc(Cl)cc2Cl)CC1
- Ki [1]: 0.89 µM

Compound: CC(C)C[C@@H](N)c1cccnc1N1CCN(C(=O)C(C)Cc2ccc(Cl)cc2Cl)CC1 (stereo not given in full)
- Ki [1]: 0.036 µM

Compound: COc1cc(Cl)ccc1CC(C)C(=O)N1CCN(c2ccc(C(F)(F)F)cc2[C@@H](N)CC(C)C)CC1 (stereo not given in full)
- AUC [2]: 0.249 µg·h/mL
- logD [5]: 4.5

Compound: CC(C)C[C@@H](NC(=O)CN)c1cccnc1N1CCN(C(=O)[C@H](C)Cc2ccc(Cl)cc2Cl)CC1
- clearance [6]: 2.24 L/h/kg
- Kp at 4 h [7]: 0.15
- Ki [1]: 0.006 µM
- Vd [8]: 16.8 L/kg
- concentration at 4 h [9]: 14 ng/g
- concentration at 1 h [10]: 35 ng/g
- AUC [2]: 0.551 µg·h/mL
- Cmax [11]: 0.288 µg/mL
- half-life [12]: 5.2 h
- bioavailability [13]: 12.6%
- Kp at 1 h [14]: 0.07
- Tmax [15]: 0.5 h

Compound: Cc1ccc(N2CCN(C(=O)[C@H](C)Cc3ccc(Cl)cc3)CC2)c([C@H](CC(C)C)NC(=O)CCN(C)C)c1
- Vd [16]: 4.1 L/kg
- Cmax [17]: 0.196 µg/mL
- Ki [1]: 0.0037 µM
- Ki [18]: 2.8 µM
- Activity [19]: 34%
- Tmax [20]: 5.3 h
- half-life [21]: 3.1 h
- concentration at 4 h [22]: 36 ng/g
- concentration at 1 h [23]: 12 ng/g
- Kp at 4 h [24]: 0.3
- IC50 [3]: 0.16 µM
- clearance [25]: 0.9 L/h/kg
- logD [5]: 2.4
- Ki [26]: 0.71 µM
- Kp at 1 h [27]: 0.2
- bioavailability [28]: 19%
- AUC [29]: 2.36 µg·h/mL

Compound: CC(C)C[C@H](NC(=O)CN)c1cc(C(F)(F)F)ccc1N1CCN(C(=O)CCc2ccc(Cl)cc2Cl)CC1
- AUC [2]: 0.687 µg·h/mL
- Activity [19]: 18%

Compound: Cc1ccc([C@@H](CC(C)C)NC(=O)CCN(C)C)c(N2CCN(C(=O)[C@H](C)Cc3ccc(Cl)cc3Cl)CC2)n1
- Cmax [17]: 0.06 µg/mL
- Ki [1]: 0.0025 µM
- Ki [18]: 3.3 µM
- clearance [30]: 3.89 L/h/kg
- Tmax [31]: 2 h
- concentration at 4 h [22]: 29 ng/g
- concentration at 1 h [23]: 15 ng/g
- Kp at 4 h [24]: 0.2
- IC50 [3]: 0.049 µM
- logD [5]: 3.3
- Ki [32]: 6.4 µM
- half-life [33]: 3.3 h
- Ki [26]: 1.2 µM
- Kp at 1 h [27]: 0.2
- Vd [34]: 18.6 L/kg
- bioavailability [28]: 19.6%
- AUC [29]: 0.517 µg·h/mL

Compound: CC(C)C[C@H](N)c1cc(C(F)(F)F)ccc1N1CCN(C(=O)CCc2ccc(Cl)cc2Cl)CC1
- Ki [1]: 0.075 µM

Compound: Cc1ccc([C@H](N)CC(C)C)c(N2CCN(C(=O)[C@H](C)Cc3ccc(Cl)cc3Cl)CC2)n1
- Ki [1]: 0.044 µM

Compound: CC(C)C[C@@H](N)c1cccnc1N1CCN(C(=O)CCc2ccc(Cl)cc2Cl)CC1
- Ki [1]: 0.26 µM

Compound: CC(C)C[C@H](NCCN)c1cccc(F)c1N1CCN(C(=O)[C@@H](Cc2ccc(Cl)cc2Cl)N2CCCC2=O)CC1
- Kp at 4 h [7]: 0.23
- Cmax [11]: 0.552 µg/mL
- Intrinsic activity [35]: 107%
- Papp A→B [4]: 20 nm/s

Compound: Cc1ccc(N2CCN(C(=O)[C@@H](Cc3ccc(Cl)cc3Cl)N3CCCC3=O)CC2)c([C@H](CC(C)C)NC(=O)CCN(C)C)c1
- Vd [16]: 8.8 L/kg
- Cmax [17]: 0.04 µg/mL
- Tmax [20]: 4 h
- half-life [21]: 2.6 h
- concentration at 4 h [22]: 15 ng/g
- concentration at 1 h [23]: 1.5 ng/g
- Kp at 4 h [24]: 0.3
- clearance [25]: 2.32 L/h/kg
- logD [5]: 3.9
- Kp at 1 h [27]: 0.2
- bioavailability [28]: 8.7%
- AUC [29]: 0.393 µg·h/mL
